Data taken from ChEMBL document CHEMBL3616436, “Synthesis, cytotoxicity and antimicrobial activity of thiourea derivatives incorporating 3-(trifluoromethyl)phenyl moiety” (Eur J Med Chem, 2015).
≈ marks a conversion by molar mass, not a printed value. Calls of active or inactive are those of the source. The calls are words filed in the database; no cut-off is given here.

What was measured:
[1] = test system: Staphylococcus epidermidis; test: Antimicrobial activity against hospital methicillin-resistant Staphylococcus epidermidis 62/04 after 18 hrs by twofold serial microdilution method; assay type: functional; details: 62/04, 18 h
Summary of the method: (§1)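 Twofold serial microdilution in Mueller-Hinton broth. Compound stock was made in DMSO and diluted in sterile water. Tested range was 0.125–512 µg/mL. Final inoculum was 10^5 CFU/mL. Plates were incubated 18 h at 35 °C. MIC is the lowest concentration preventing visible growth.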

[2] = test system: Staphylococcus aureus; test: Antimicrobial activity against hospital methicillin-resistant Staphylococcus aureus 53/05 after 18 hrs by twofold serial microdilution method; assay type: functional; details: 53/05, 18 h; summary of the method: as §1
[3] = test system: Staphylococcus epidermidis; test: Antimicrobial activity against hospital methicillin-resistant Staphylococcus epidermidis 23/04 after 18 hrs by twofold serial microdilution method; assay type: functional; details: 23/04, 18 h; summary of the method: as §1
[4] = test system: Staphylococcus aureus; test: Antimicrobial activity against Staphylococcus aureus ATCC 6538 after 18 hrs by twofold serial microdilution method; assay type: functional; details: ATCC 6538, 18 h
[5] = test system: Staphylococcus aureus; test: Antimicrobial activity against Staphylococcus aureus NCTC 4163 after 18 hrs by twofold serial microdilution method; assay type: functional; details: NCTC 4163, 18 h
[6] = test system: Staphylococcus epidermidis; test: Antimicrobial activity against hospital methicillin-resistant Staphylococcus epidermidis 151/04 after 18 hrs by twofold serial microdilution method; assay type: functional; details: 151/04, 18 h; summary of the method: as §1
[7] = test system: Staphylococcus aureus; test: Antimicrobial activity against hospital methicillin-resistant Staphylococcus aureus 79/05 after 18 hrs by twofold serial microdilution method; assay type: functional; details: 79/05, 18 h; summary of the method: as §1
[8] = test system: Micrococcus luteus; test: Antimicrobial activity against Micrococcus luteus ATCC 10240 at 400 ug after 18 hrs by disc-diffusion method; assay type: functional; details: ATCC 10240, 18 h, read-out: IZ
Summary of the method: (§2)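 Disc diffusion on Mueller-Hinton II agar per CLSI; 9 mm paper discs loaded with 400 µg compound from DMSO solution, dried, placed on agar; growth inhibition zone diameter read after 18 h at 35°C.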

[9] = test system: Staphylococcus epidermidis; test: Antimicrobial activity against Staphylococcus epidermidis ATCC 12228 after 18 hrs by twofold serial microdilution method; assay type: functional; details: ATCC 12228, 18 h
[10] = test system: Enterococcus faecalis; test: Antimicrobial activity against Enterococcus faecalis ATCC 29212 at 400 ug after 18 hrs by disc-diffusion method; assay type: functional; details: for zone of inhibition at 400 µg/disc: ATCC 29212, 18 h, read-out: IZ; summary of the method: as §2
[11] = test system: Staphylococcus epidermidis; test: Antimicrobial activity against hospital methicillin-resistant Staphylococcus epidermidis 76/04 after 18 hrs by twofold serial microdilution method; assay type: functional; details: 76/04, 18 h; summary of the method: as §1
[12] = test system: Staphylococcus aureus; test: Antimicrobial activity against Staphylococcus aureus ATCC 6538 at 400 ug after 18 hrs by disc-diffusion method; assay type: functional; details: ATCC 6538, 18 h, read-out: IZ; summary of the method: as §2
[13] = test system: Staphylococcus epidermidis; test: Antimicrobial activity against Staphylococcus epidermidis ATCC 35984 after 18 hrs by twofold serial microdilution method; assay type: functional; details: ATCC 35984, 18 h
[14] = test system: Staphylococcus aureus; test: Ratio of ciprofloxacin MIC to compound MIC for hospital methicillin-resistant Staphylococcus aureus 573/11 after 18 hrs by twofold serial microdilution method; assay type: functional
Summary of the method: (§3)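 Ratio of MICs for ciprofloxacin and test agent, each from twofold serial broth microdilution in Mueller-Hinton broth following CLSI guidelines. DMSO stock was diluted in sterile water to 0.125–512 µg/mL, with a final inoculum of 10^5 CFU/mL.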

[15] = test system: Staphylococcus aureus; test: Ratio of ciprofloxacin MIC to compound MIC for hospital methicillin-resistant Staphylococcus aureus 81/05 after 18 hrs by twofold serial microdilution method; assay type: functional; summary of the method: as §3
[16] = test system: Staphylococcus aureus; test: Ratio of ciprofloxacin MIC to compound MIC for hospital methicillin-resistant Staphylococcus aureus 53/05 after 18 hrs by twofold serial microdilution method; assay type: functional; summary of the method: as §3
[17] = test system: Staphylococcus aureus; test: Ratio of ciprofloxacin MIC to compound MIC for hospital methicillin-resistant Staphylococcus aureus 54/05 after 18 hrs by twofold serial microdilution method; assay type: functional; summary of the method: as §3
[18] = test system: Staphylococcus aureus; test: Ratio of ciprofloxacin MIC to compound MIC for hospital methicillin-resistant Staphylococcus aureus 80/05 after 18 hrs by twofold serial microdilution method; assay type: functional; summary of the method: as §3
[19] = test system: Staphylococcus epidermidis; test: Ratio of ciprofloxacin MIC to compound MIC for hospital methicillin-resistant Staphylococcus epidermidis […]/[…] after 18 hrs by twofold serial microdilution method; assay type: functional, 16/04
[20] = test system: Staphylococcus epidermidis; test: Ratio of ciprofloxacin MIC to compound MIC for hospital methicillin-resistant Staphylococcus epidermidis 151/04 after 18 hrs by twofold serial microdilution method; assay type: functional; summary of the method: as §3
[21] = test system: Staphylococcus aureus; test: Ratio of ciprofloxacin MIC to compound MIC for hospital methicillin-resistant Staphylococcus aureus 522/11 after 18 hrs by twofold serial microdilution method; assay type: functional; summary of the method: as §3
[22] = test system: Staphylococcus aureus; test: Antimicrobial activity against hospital methicillin-resistant Staphylococcus aureus 54/05 after 18 hrs by twofold serial microdilution method; assay type: functional; details: 54/05, 18 h; summary of the method: as §1
[23] = test system: Staphylococcus aureus; test: Ratio of ciprofloxacin MIC to compound MIC for hospital methicillin-resistant Staphylococcus aureus 57/05 after 18 hrs by twofold serial microdilution method; assay type: functional; summary of the method: as §3
[24] = Cytotoxicity against human MT4 cells; assay type: cell-based
[25] = test system: Staphylococcus epidermidis; test: Ratio of ciprofloxacin MIC to compound MIC for hospital methicillin-resistant Staphylococcus epidermidis 24/04 after 18 hrs by twofold serial microdilution method; assay type: functional
[26] = test system: Human alphaherpesvirus 1; test: Antiviral activity against Human herpesvirus 1 KOS ATCC VR-1493 infected in African green monkey Vero 76 cells assessed as reduction of virus-plaque formation after 3 days by crystal violet staining; assay type: functional, organism-based; details: Human alphaherpesvirus 1, KOS ATCC VR1493, Vero, 72 h
Summary of the method: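 Plaque reduction: Vero-76 at 2x10^5 cells/well grown to confluent monolayers, infected 2 h at 50–100 PFU/well; after removing unadsorbed virus, overlay of D-MEM, 1% inactivated FBS, 0.75% methylcellulose with or without serial compound dilutions; 3 days at 37°C, fixed and stained with crystal violet in 50% ethanol, plaques counted; EC50 by linear regression.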

[27] = test system: Staphylococcus aureus; test: Ratio of ciprofloxacin MIC to compound MIC for hospital methicillin-resistant Staphylococcus aureus 79/05 after 18 hrs by twofold serial microdilution method; assay type: functional; summary of the method: as §3
[28] = Antiviral activity against Bovine viral diarrhea virus 1-NADL ATCC VR-534 infected in MDBK cells assessed as protection against virus-induced cytopathogenicity after 3 to 4 days by MTT assay; assay type: functional, cell-based; details: Bovine viral diarrhea virus isolates and strains, ATCC VR-534, MDBK
Summary of the method: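 Cells seeded in 96-well plates (BHK 5x10^4, MDBK 3x10^4 cells/well), grown overnight to confluence, infected at m.o.i. 0.01 (BHK for Reo-1, MDBK for BVDV); serial compound dilutions in maintenance medium with 0.5% inactivated FBS added after 1 h; viability by MTT after 3–4 days at 37°C; EC50 for 50% protection by linear regression.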

[29] = test system: Staphylococcus epidermidis; test: Ratio of ciprofloxacin MIC to compound MIC for hospital methicillin-resistant Staphylococcus epidermidis 23/04 after 18 hrs by twofold serial microdilution method; assay type: functional; summary of the method: as §3
[30] = test system: Mycobacterium tuberculosis; test: Antimycobacterial activity against drug-sensitive Mycobacterium tuberculosis Spec. 192; assay type: functional
Summary of the method: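 Classical test-tube successive-dilution method in Youmans' modification of Proskauer and Beck liquid medium with 10% bovine serum. Inoculum came from 14-day cultures. DMSO stock was 10 mg/mL, diluted geometrically in medium. Tubes were incubated at 37 °C. Concentrations tested were 3.1, 6.2, 12.5, 25, 50 and 100 µg/ml. MIC is the minimum concentration inhibiting growth relative to compound-free tubes.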

[31] = test system: Staphylococcus aureus; test: Antimicrobial activity against hospital methicillin-resistant Staphylococcus aureus 80/05 after 18 hrs by twofold serial microdilution method; assay type: functional; details: 80/05, 18 h; summary of the method: as §1

SMILES | MIC [1] [µg/mL] | MIC [2] [µg/mL] | MIC [3] [µg/mL] | MIC [4] [µg/mL] | MIC [5] [µg/mL] | MIC [6] [µg/mL] | MIC [7] [µg/mL] | zone of inhibition at 400 µg/disc [8] [mm] | MIC [9] [µg/mL] | zone of inhibition at 400 µg/disc [10] [mm] | MIC [11] [µg/mL] | zone of inhibition at 400 µg/disc [12] [mm] | MIC [13] [µg/mL] | Ratio [14] | Ratio [15] | Ratio [16] | Ratio [17] | Ratio [18] | Ratio [19] | Ratio [20] | also measured
O=C(O)c1cn(C2CC2)c2cc(N3CCNCC3)c(F)cc2c1=O [CIPROFLOXACIN] | 0.125 (≈ 0.377 µM) | 64 (≈ 193 µM) | 2 (≈ 6.04 µM) | 0.25 (≈ 0.754 µM) | 0.25 (≈ 0.754 µM) | 4 (≈ 12.1 µM) | 64 (≈ 193 µM) | 22 | 0.25 (≈ 0.754 µM) | 15 | 0.125 (≈ 0.377 µM) | 28 | 0.25 (≈ 0.754 µM) | – | – | – | – | – | – | – | –
Fc1ccc(NC(=S)Nc2cccc(C(F)(F)F)c2)cc1Cl | 0.5 (≈ 1.43 µM) | 1 (≈ 2.87 µM) | 1 (≈ 2.87 µM) | 1 (≈ 2.87 µM) | 1 (≈ 2.87 µM) | 2 (≈ 5.73 µM) | 1 (≈ 2.87 µM) | 30 | 2 (≈ 5.73 µM) | 20 | 0.25 (≈ 0.717 µM) | 30 | 2 (≈ 5.73 µM) | 128 | 128 | 128 | 128 | 128 | 128 | 128 | Ratio [21]: 128; MIC [22]: 1 µg/mL (≈ 2.87 µM); Ratio [23]: 128; CC50 [24]: 8 µM; Ratio [25]: 128; EC50 [26]: > 20 µM; Ratio [27]: 128; EC50 [28]: > 11 µM; Ratio [29]: 128; MIC [30]: 50 µg/mL (≈ 143 µM); MIC [31]: 0.25 µg/mL (≈ 0.717 µM)
FC(F)(F)c1cccc(NC(=S)NCCc2ccccc2)c1 | 8 (≈ 24.7 µM) | 8 (≈ 24.7 µM) | 8 (≈ 24.7 µM) | 8 (≈ 24.7 µM) | 8 (≈ 24.7 µM) | 16 (≈ 49.3 µM) | 16 (≈ 49.3 µM) | 15 | 16 (≈ 49.3 µM) | – | 8 (≈ 24.7 µM) | 15 | 8 (≈ 24.7 µM) | 128 | 128 | 128 | 128 | 128 | 128 | 128 | Ratio [21]: 128; MIC [22]: 8 µg/mL (≈ 24.7 µM); Ratio [23]: 128; CC50 [24]: 8.8 µM; Ratio [25]: 128; EC50 [26]: > 46 µM; Ratio [27]: 128; EC50 [28]: > 48 µM; Ratio [29]: 128; MIC [30]: 100 µg/mL (≈ 308 µM); inhibition zone (IZ) [10]: inactive; MIC [31]: 8 µg/mL (≈ 24.7 µM)
FC(F)(F)c1cccc(NC(=S)Nc2cccc(Br)c2)c1 | 1 (≈ 2.67 µM) | 1 (≈ 2.67 µM) | 2 (≈ 5.33 µM) | 1 (≈ 2.67 µM) | 1 (≈ 2.67 µM) | 2 (≈ 5.33 µM) | 0.5 (≈ 1.33 µM) | 30 | 2 (≈ 5.33 µM) | 18 | 1 (≈ 2.67 µM) | 29 | 2 (≈ 5.33 µM) | 128 | 128 | 128 | 128 | 128 | 128 | 128 | Ratio [21]: 128; MIC [22]: 0.5 µg/mL (≈ 1.33 µM); Ratio [23]: 128; CC50 [24]: 9.2 µM; Ratio [25]: 128; EC50 [26]: > 14 µM; Ratio [27]: 128; EC50 [28]: > 10 µM; Ratio [29]: 128; MIC [30]: > 100 µg/mL; MIC [31]: 0.5 µg/mL (≈ 1.33 µM)
